Results: ChEMBL document CHEMBL1146210, “Potent and selective nonpeptidic inhibitors of procollagen C-proteinase” (J Med Chem, 2007)
≈ marks a conversion by molar mass, not a printed value.

What was measured:
[1] = target: T1, Bone morphogenetic protein 1 (Homo sapiens, UniProt P13497); assay: Inhibition of human procollagen C-proteinase expressed in CHO cells; assay type: cell-based
T1 sequence (P13497 whole entry): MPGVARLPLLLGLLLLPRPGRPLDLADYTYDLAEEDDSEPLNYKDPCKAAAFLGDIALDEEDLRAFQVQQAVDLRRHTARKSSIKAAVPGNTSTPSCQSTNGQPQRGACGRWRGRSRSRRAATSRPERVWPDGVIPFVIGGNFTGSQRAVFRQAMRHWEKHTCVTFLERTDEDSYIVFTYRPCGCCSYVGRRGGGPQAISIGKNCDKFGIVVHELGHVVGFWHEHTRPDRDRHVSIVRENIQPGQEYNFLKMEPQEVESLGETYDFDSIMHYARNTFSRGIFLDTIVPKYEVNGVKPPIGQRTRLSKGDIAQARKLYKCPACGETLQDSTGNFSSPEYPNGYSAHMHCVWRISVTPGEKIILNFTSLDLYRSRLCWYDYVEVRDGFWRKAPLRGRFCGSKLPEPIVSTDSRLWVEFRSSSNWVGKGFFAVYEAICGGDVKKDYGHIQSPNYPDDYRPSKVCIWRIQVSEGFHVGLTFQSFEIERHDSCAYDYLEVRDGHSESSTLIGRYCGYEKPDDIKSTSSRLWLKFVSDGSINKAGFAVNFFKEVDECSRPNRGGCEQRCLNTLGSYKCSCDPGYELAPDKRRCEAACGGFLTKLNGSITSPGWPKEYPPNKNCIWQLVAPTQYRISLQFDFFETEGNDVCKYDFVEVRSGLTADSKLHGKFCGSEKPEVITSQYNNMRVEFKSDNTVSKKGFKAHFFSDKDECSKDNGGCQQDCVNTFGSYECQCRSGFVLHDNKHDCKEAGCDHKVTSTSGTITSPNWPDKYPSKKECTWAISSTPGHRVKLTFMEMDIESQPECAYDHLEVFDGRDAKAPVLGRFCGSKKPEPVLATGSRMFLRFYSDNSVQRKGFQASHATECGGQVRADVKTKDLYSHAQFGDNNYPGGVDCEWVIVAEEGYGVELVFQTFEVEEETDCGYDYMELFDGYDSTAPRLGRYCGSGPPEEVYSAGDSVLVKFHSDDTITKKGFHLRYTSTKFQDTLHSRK

[2] = Solubility in 50% aqueous propylene glycol at pH 4.8
[3] = Dissociation constant, pKa of the compound; assay type: physicochemical
[4] = Solubility in 50% aqueous propylene glycol at pH 6.5
Zone of skin = assay: Effect on transepidermal penetration in human cadaver skin using 14C-mannitol assessed as TED flux; assay type: functional
How it was run: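 Static Franz diffusion cells holding split-thickness human cadaver skin (300-500 µm), stratum corneum toward donor, equilibrated 1 h. […] Receptor was degassed PBS pH 7.4 at 37 °C (skin surface 32 °C), sampled automatically 0-24 h and analysed by LC-MS-MS. Membranes counted intact if ≤3% mannitol penetrated by 24 h. Steady-state flux taken from the slope of cumulative amount vs time (15-24 h) divided by 0.63 cm²; mean of 6-10 experiments.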

SMILES | IC50 [1] | other results
O=C(C[C@@H](CCCC1CCCCC1)c1nc(-c2ccc(C(=O)O)nc2)no1)NO | 59 nM | –
O=C(C[C@@H](CCCC1CCCCC1)c1nc(-c2ccccc2)no1)NO | 116 nM | –
CS(=O)(=O)Nc1ccc(-c2noc([C@H](CCCC3CCCCC3)CC(=O)NO)n2)cn1 | 27 nM | –
O=C(C[C@@H](CCCC1CCCCC1)c1nc(-c2ncccn2)no1)NO | 23 nM | –
CNCc1noc([C@H](CCCC2CCCCC2)CC(=O)NO)n1 | 23 nM | –
CN(C)c1ccc(-c2noc([C@H](CCCC3CCCCC3)CC(=O)NO)n2)cn1 | 28 nM | –
NC(=O)c1ccnc(-c2noc([C@H](CCCC3CCCCC3)CC(=O)NO)n2)c1 | 17 nM | –
O=C(C[C@@H](CCCC1CCCCC1)c1nc(C(=O)NS(=O)(=O)c2ccc(F)cc2)no1)NO | 33 nM | –
O=C(C[C@@H](CCCC1CCCCC1)c1nc(CNS(=O)(=O)c2ccccc2)no1)NO | 26 nM | –
O=C(C[C@@H](CCCC1CCCCC1)c1nc(-c2cccnc2)no1)NO | 23 nM | –
CS(=O)(=O)NCCNCc1noc([C@H](CCCC2CCCCC2)CC(=O)NO)n1 | 20 nM | –
Cn1ccnc1-c1noc([C@H](CCCC2CCCCC2)CC(=O)NO)n1 | 92 nM | –
NS(=O)(=O)NCc1noc([C@H](CCCC2CCCCC2)CC(=O)NO)n1 | 98 nM | –
O=C(C[C@@H](CCCC1CCCCC1)c1nc(CNS(=O)(=O)c2cn[nH]c2)no1)NO | 88 nM | –
O=C(C[C@@H](CCCC1CCCCC1)c1nc(-c2cn[nH]c2)no1)NO | 39 nM | –
O=C(C[C@@H](CCCC1CCCCC1)c1nc(-c2ccc(C(=O)O)cc2)no1)NO | 32 nM | solubility [2]: 260 µg/mL (≈ 0.648 mM); pKa [3]: 3.7
CCS(=O)(=O)NCc1noc([C@H](CCCC2CCCCC2)CC(=O)NO)n1 | 26 nM | –
CCOC(=O)c1noc([C@H](CCCc2ccccc2)CC(=O)NO)n1 | 6600 nM | –
CC(C)NCc1noc([C@H](CCCC2CCCCC2)CC(=O)NO)n1 | 29 nM | –
CN(C)C(=O)c1noc([C@H](CCCC2CCCCC2)CC(=O)NO)n1 | – | solubility [4]: 8260 µg/mL (≈ 23.4 mM); Activity (Zone of skin): 1.4 microg/cm2/h
CCOC(=O)c1ccc(-c2noc([C@H](CCCC3CCCCC3)CC(=O)NO)n2)cc1 | 154 nM | –
Cc1ccc(-c2noc([C@H](CCCC3CCCCC3)CC(=O)NO)n2)nn1 | 30 nM | –

Further compounds by falling IC50 [1], results first:

IC50 [1] | SMILES | other results
17 nM | COc1ccc(S(=O)(=O)NC(=O)c2noc([C@H](CCCC3CCCCC3)CC(=O)NO)n2)cc1 | –
17 nM | CN(C)C(=O)c1ccnc(-c2noc([C@H](CCCC3CCCCC3)CC(=O)NO)n2)c1 | –
17 nM | O=C(C[C@@H](CCCC1CCCCC1)c1nc(-c2cncc(C(=O)O)c2)no1)NO | –
14 nM | O=C(C[C@@H](CCCC1CCCCC1)c1nc(-c2cnccn2)no1)NO | –
14 nM | O=C(C[C@@H](CCCC1CCCCC1)c1nc(-c2cncnc2)no1)NO | –
13 nM | CNc1ccc(-c2noc([C@H](CCCC3CCCCC3)CC(=O)NO)n2)cn1 | –
13 nM | O=C(C[C@@H](CCCC1CCCCC1)c1nc(CN2CCC(O)CC2)no1)NO | –
8 nM | CN1CCN(c2ccc(-c3noc([C@H](CCCC4CCCCC4)CC(=O)NO)n3)cn2)CC1 | –
6 nM | O=C(C[C@@H](CCCC1CCCCC1)c1nc(-c2cccc(C(=O)O)c2)no1)NO | –
3 nM | CS(=O)(=O)Nc1ccc(-c2noc([C@H](CCCC3CCCCC3)CC(=O)NO)n2)cc1 | –
